Assay results gathered from unrelated publications.
Lines come from different studies, so protocols differ.
Target: Ephrin type-A receptor 5 (EPHA5, Homo sapiens, UniProt P54756)

CC(C)c1ccc(NC(=O)c2cccs2)c(-c2nc3ccccc3[nH]c2=O)c1 — activity vs control (enzyme activity; inhibitor; 1 µM): 112%
Nc1ncnc2occ(-c3ccc(NC(=O)Nc4cc(C(F)(F)F)ccc4F)cc3)c12 — remaining signal (cell-free assay; 20 µM): 0.05%
O=C1NC(=O)c2cc(Nc3ccc(F)cc3)c(Nc3ccc(F)cc3)cc21 — remaining signal (cell-free assay; 0.5 µM): 95.4%
Cc1cc(NC(=O)c2cccc3cc(-c4cccc5[nH]nc(N)c45)ccc23)ccc1F — activity vs control (enzyme activity; inhibitor; 0.1 µM): 99%
CC(=O)N1CCC(c2ccc(C(=O)NC3=NCCN3)cc2C(F)(F)F)CC1 — remaining binding (cell-free assay; competition with immobilised ligand; 1 µM): 100%
N#CCCc1ccc2c(c1)-c1[nH]c3ccc([N+](=O)[O-])cc3c1CC(=O)N2 — remaining signal (cell-free assay; 0.5 µM): 88.5%
COc1cc(-c2cc(-c3ccc(N4CCNCC4)cc3)cnc2C)cc(OC)c1OC — inhibition (enzyme activity; inhibitor; 1 µM): 4%
COc1cc2ncnc(Nc3ccc(Oc4ccccc4)cc3C)c2cc1OC — inhibition (enzyme activity; inhibitor; 1 µM): 5%
Cc1ccc(Nc2nccc(N(C)c3ccc4c(C)n(C)nc4c3)n2)cc1S(N)(=O)=O — inhibition (enzyme activity; inhibitor; 10 µM): 70%
Cc1cnc(NC2CCOCC2)nc1-n1cnc(C(=O)NC(CN)c2cc(F)cc(Cl)c2)c1 (stereo not shown) — remaining activity (enzyme activity; inhibitor; radiometric; 1 µM): 92%
FC(F)(F)c1ccc2c(c1)nc(-c1cccnc1)n2C1CC1 — remaining binding (cell-free assay; competition with immobilised ligand; 1 µM): 96%
Cc1ccc(C(=O)NCc2ccsc2)cc1C#Cc1cn(C(C)C)c2ncnc(N)c12 — activity vs control (enzyme activity; inhibitor; 1 µM): 1%
CNC(=O)c1cc(Oc2ccc(NC(=O)Nc3ccc(Cl)c(C(F)(F)F)c3)cc2)ccn1 — inhibition (enzyme activity; inhibitor; 0.3 µM): 32%
CNCc1ccccc1-c1csc([C@H](C)Nc2nc(C)nc3cc(OC)c(OC)cc23)c1 — remaining binding (cell-free assay; competition with immobilised ligand; 1 µM): 100%
Cc1sc(C(=O)NC2COC2)cc1-n1cc(NC(=O)Nc2c(F)cccc2Cl)cn1 — remaining activity (enzyme activity; inhibitor; 10 µM): 106%
N#CC1(c2ccccn2)CCN(Cc2cc(C(=O)N3CCCC3)c(=O)n3ccccc23)CC1 — remaining binding (cell-free assay; competition with immobilised ligand; 1 µM): 100%
CCN(CC)CCNC(=O)c1c(C)[nH]c(/C=C2\C(=O)Nc3ccc(F)cc32)c1C — inhibition (enzyme activity; inhibitor; 10 µM): 58%
Cc1noc([C@H]2C[C@@H](c3ccc(C(F)(F)F)cc3)CN(C(=O)N3CCS(=O)(=O)C3)C2)n1 — remaining binding (cell-free assay; competition with immobilised ligand; 1 µM): 100%
O=C1Nc2ccc(Cl)cc2C1=Cc1cc(Cl)c(O)c(Cl)c1 — remaining signal (cell-free assay; 0.5 µM): 99.4%
O=c1nc(-c2ccccn2)sc2ccccc12 — remaining binding (cell-free assay; competition with immobilised ligand; 1 µM): 94%
CC(C)(O)[C@H]1CC[C@H](Nc2ccc3ncc(-c4cccc(C(F)(F)F)c4)n3n2)CC1 — remaining activity (enzyme activity; inhibitor; 1 µM): 101%
Cn1cc(Cl)c2c(Oc3c(F)cc(Nc4cc(Cl)nc(N)n4)cc3F)ccnc21 — remaining binding (cell-free assay; competition with immobilised ligand; 0.1 µM): 100%
O=C(Nc1cnn(-c2csc(C(=O)NC3COC3)c2)c1)Nc1c(F)cccc1Cl — remaining activity (enzyme activity; inhibitor; 5 µM): 95%
O=C(Nc1ccc(Oc2ccc(F)cc2)cc1)N1CCc2ncccc2[C@H]1c1ccc(F)cc1 — remaining binding (cell-free assay; competition with immobilised ligand; 1 µM): 100%
CC(C)(C)c1nc2c(s1)c1nc(N)ncc1c1ccc(NS(=O)(=O)c3c(F)cccc3F)c(F)c12 — remaining activity (enzyme activity; inhibitor; radiometric; 1 µM): 109%
